Results from ChEMBL document CHEMBL1154533, “Syntheses and evaluation of glucosyl aryl thiosemicarbazide and glucosyl thiosemicarbazone derivatives as antioxidant and anti-dyslipidemic agents” (2009).

Tests used:
Design in all cases: scale not given: the % may be the effect or the level left
[1] = system: Rattus norvegicus; test: Antidyslipidemic activity against triton-induced hyperlipidemia in Charles Foster rat assessed as reduction in total cholesterol level at 100 mg/kg, po after 18 hrs relative to control; format: functional
Method in brief: (§1)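 Adult male Charles Foster rats (200 […] 225 g), six per group. Triton WR-1339 at 400 mg/Kg ip induced hyperlipidemia. Test compound was given at 100 mg/Kg po, suspended in 0.2% w/v gum acacia in water, at the same time as triton; vehicle controls were included. After 18 h, retro-orbital blood was taken into EDTA and plasma obtained (2500 g, 4 °C, 10 min). Plasma was diluted 1:3 in saline and TC, PL and Tg measured by standard methods. Reported as mean […] SD; Student's t-test.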

[2] = system: Rattus norvegicus; test: Antidyslipidemic activity against triton-induced hyperlipidemia in Charles Foster rat assessed as reduction in phospholipid level at 100 mg/kg, po after 18 hrs relative to control; format: functional; method in brief: as §1
[3] = system: Rattus norvegicus; test: Antidyslipidemic activity against triton-induced hyperlipidemia in Charles Foster rat assessed as reduction in triglyceride level at 100 mg/kg, po after 18 hrs relative to control; format: functional; method in brief: as §1
[4] = system: Rattus norvegicus; test: Decrease in triton-induced increase in protein level in Charles Foster rat hyperlipidemia model at 100 mg/kg, po after 18 hrs relative to control; format: functional
[5] = system: Rattus norvegicus; test: Antidyslipidemic activity against triton-induced inhibition of post heparin lipolytic activity in Charles Foster rat hyperlipidemia model assessed as formation of free fatty acid per mL of plasma at 100 mg/kg, po after 18 hrs relative to control; format: functional
Method in brief: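 Triton WR-1339 rat model (400 mg/Kg ip; compound 100 mg/Kg po in gum acacia, given with triton; six rats per group). Post-heparin lipolytic activity was measured in plasma collected at 18 h. Expressed as nmol free fatty acid formed/h/mL plasma; mean ± SD.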

[6] = Antioxidant activity assessed as reduction in generation of superoxide radicals at 100 ug/mL measured as formazone formation by spectrophotometry relative to control; format: functional
Method in brief: (§2)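 Superoxide was generated enzymatically with xanthine ([…]), xanthine oxidase (0.04 U) and nitroblue tetrazolium (320 μM) in 100 mM phosphate buffer, pH 8.2, with or without compound. Incubated 30 min at 37 °C, then stopped with glacial acetic acid. Formazone was quantified spectrophotometrically (nmol/min). Mean ± SD of six; Student's t-test.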

[7] = Antioxidant activity assessed as reduction in generation of superoxide radicals at 200 ug/mL measured as formazone formation by spectrophotometry relative to control; format: functional; method in brief: as §2
[8] = Antioxidant activity assessed as reduction in generation of hydroxyl radicals at 100 ug/mL measured as malondialdehyde formation by spectrophotometry relative to control; format: functional
[9] = Antioxidant activity assessed as reduction in generation of hydroxyl radicals at 200 ug/mL measured as malondialdehyde formation by spectrophotometry relative to control; format: functional
[10] = Antioxidant activity assessed as reduction in lipid peroxidation in microsomes at 100 ug/mL measured as malondialdehyde formation by spectrophotometry relative to control; format: functional; conditions: Microsome
[11] = Antioxidant activity assessed as reduction in lipid peroxidation in microsomes at 200 ug/mL measured as malondialdehyde formation by spectrophotometry relative to control; format: functional; conditions: Microsome
[12] = Antioxidant activity assessed as reduction in lipid peroxidation in microsomes at 200 ug/mL measured as malondialdehyde formation by spectrophotometry relative to control; conditions: Microsome

| Compound | Activity [1] | Activity [2] | Activity [3] | Activity [4] | Activity [5] | Activity [6] | Activity [7] | Activity [8] | Activity [9] | Activity [10] | Activity [11] | Activity [12] |
| --- | --- | --- | --- | --- | --- | --- | --- | --- | --- | --- | --- | --- |
| CC(=O)OC[C@H]1O[C@@H](NC(=S)NNc2ccc([N+](=O)[O-])cc2[N+](=O)[O-])[C@H](OC(C)=O)[C@@H](OC(C)=O)[C@@H]1OC(C)=O | 13% | 10% | 8% | 13% | 17% | 22% | 28% | 18% | 26% | 23% | 36% | – |
| CC(=O)OC[C@H]1O[C@@H](NC(=S)N/N=C(\C)c2cc(C)ccc2C)[C@H](OC(C)=O)[C@@H](OC(C)=O)[C@@H]1OC(C)=O | 18% | 18% | 17% | 12% | 10% | 20% | 30% | 16% | 29% | 16% | 26% | – |
| CC(=O)OC[C@H]1O[C@@H](NC(=S)NNc2ccccc2)[C@H](OC(C)=O)[C@@H](OC(C)=O)[C@@H]1OC(C)=O | 11% | 10% | 9% | 16% | 8% | 19% | 32% | 25% | 42% | 23% | 39% | – |
| COc1ccc(/C=N/NC(=S)N[C@@H]2O[C@H](COC(C)=O)[C@@H](OC(C)=O)[C@H](OC(C)=O)[C@H]2OC(C)=O)cc1 | 17% | 15% | 10% | 15% | 8% | 25% | 33% | 20% | 34% | 26% | 35% | – |
| CC(=O)OC[C@H]1O[C@@H](NC(=S)N/N=C/c2ccc([N+](=O)[O-])cc2)[C@H](OC(C)=O)[C@@H](OC(C)=O)[C@@H]1OC(C)=O | 19% | 14% | 11% | 22% | 13% | 13% | 23% | 17% | 23% | 18% | 31% | – |
| CC(=O)OC[C@H]1O[C@@H](NC(=S)N/N=C(\C)c2cccc(N)c2)[C@H](OC(C)=O)[C@@H](OC(C)=O)[C@@H]1OC(C)=O | 16% | 15% | 13% | 20% | 9% | 23% | 38% | 20% | 38% | 19% | 35% | – |
| Oc1ncnc2[nH]ncc12 | – | – | – | – | – | 77% | – | – | – | – | – | – |
| CC(=O)OC[C@H]1O[C@@H](NC(=S)N/N=C(\C)c2cccc([N+](=O)[O-])c2)[C@H](OC(C)=O)[C@@H](OC(C)=O)[C@@H]1OC(C)=O | 23% | 19% | 18% | 19% | 10% | 17% | 33% | 24% | 35% | 20% | 30% | – |
| CC(=O)OC[C@H]1O[C@@H](NC(=S)N/N=C(\C)c2ccc(Br)cc2)[C@H](OC(C)=O)[C@@H](OC(C)=O)[C@@H]1OC(C)=O | 22% | 26% | 25% | 26% | 16% | 21% | 33% | 14% | 24% | 16% | 29% | – |
| CC(=O)OC[C@H]1O[C@@H](NC(=S)N/N=C/c2cccnc2)[C@H](OC(C)=O)[C@@H](OC(C)=O)[C@@H]1OC(C)=O | 15% | 14% | 10% | 14% | 9% | 16% | 28% | 13% | 26% | 18% | 26% | – |
| CC(=O)OC[C@H]1O[C@@H](NC(=S)N/N=C/c2ccc(Cl)cc2)[C@H](OC(C)=O)[C@@H](OC(C)=O)[C@@H]1OC(C)=O | 14% | 6% | 10% | 22% | 12% | 16% | 25% | 13% | 19% | 23% | 33% | – |
| CC(=O)OC[C@H]1O[C@@H](NC(=S)N/N=C/c2ccc([N+](=O)[O-])s2)[C@H](OC(C)=O)[C@@H](OC(C)=O)[C@@H]1OC(C)=O | 13% | 16% | 14% | 19% | 14% | 20% | 34% | 20% | 37% | 11% | 23% | – |
| CC(=O)OC[C@H]1O[C@@H](NC(=S)N/N=C/c2ccncc2)[C@H](OC(C)=O)[C@@H](OC(C)=O)[C@@H]1OC(C)=O | 11% | 11% | 8% | 11% | 8% | 14% | 25% | 11% | 23% | 22% | 33% | – |
| Cc1c(C)c2c(c(C)c1O)CC[C@@](C)(CCC[C@H](C)CCC[C@H](C)CCCC(C)C)O2 | – | – | – | – | – | – | – | – | – | – | – | 53% |
| CC(=O)OC[C@H]1O[C@@H](NC(=S)NNc2ccc(F)cc2F)[C@H](OC(C)=O)[C@@H](OC(C)=O)[C@@H]1OC(C)=O | 24% | 25% | 25% | 20% | 23% | 16% | 27% | 20% | 35% | 24% | 31% | – |
| COc1ccc(NNC(=S)N[C@@H]2O[C@H](COC(C)=O)[C@@H](OC(C)=O)[C@H](OC(C)=O)[C@H]2OC(C)=O)cc1 | 18% | 12% | 10% | 18% | 7% | 21% | 37% | 15% | 23% | 28% | 32% | – |
| OC[C@@H](O)[C@@H](O)[C@H](O)[C@H](O)CO | – | – | – | – | – | – | – | 45% | – | – | – | – |
| CC(=O)OC[C@H]1O[C@@H](NC(=S)NNc2ccc(F)cc2)[C@H](OC(C)=O)[C@@H](OC(C)=O)[C@@H]1OC(C)=O | 13% | 14% | 9% | 18% | 14% | 15% | 29% | 22% | 36% | 22% | 34% | – |
| Cc1ccc(C)c(OCCCC(C)(C)C(=O)O)c1 [GEMFIBROZIL] | 38% | 39% | 37% | 33% | 34% | – | – | – | – | – | – | – |
| COc1ccc(/C(C)=N/NC(=S)N[C@@H]2O[C@H](COC(C)=O)[C@@H](OC(C)=O)[C@H](OC(C)=O)[C@H]2OC(C)=O)cc1OC | 19% | 23% | 22% | 24% | 25% | 9% | 24% | 15% | 27% | 22% | 35% | – |
